{"source": "PubChem BioAssay", "note": "Calls of active or inactive are those of the source.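 Rule for the calls, unless noted: active = potentiation averaged over duplicate wells exceeding buffer-only control mean by more than 3 SD; inactive = the rest.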"}
{"tested_on": "not listed separately", "experiment": "nonspecific flux increase, KCNQ1-free cells – parental CHO cells, counter-screen for KCNQ1 potentiator project (AID 493006;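 active = duplicate-averaged activation above buffer control mean plus 5 SD of those controls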;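 for activation: fluorescence ratio of max minus min over baseline after K+ and Tl+ depolarization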)", "details": "parental CHO-K1 cells, FluxOR thallium flux, at 10 µM; stronger effect = higher value", "method_in_brief": "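Material: untransfected host CHO-K1 cells with FluxOR thallium dye. Timing: overnight 37 °C plating, 90 min RT dye, 20 min compound. Detection: kinetic FluxOR fluorescence, 10 s baseline, 110 s after stimulus. Read-out basis: max-minus-min fluorescence over baseline, percent of buffer-to-R-L3 span. Replicates: duplicate wells per compound, percent values averaged.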"}
{"smiles": "Cc1cc(C)cc(OCC(O)Cn2nc(C)cc2C)c1", "note": "(stereo not drawn)", "outcome": "inactive"}
{"smiles": "CCOc1ccc(C(=O)NC(=S)N(Cc2ccccc2)Cc2ccccc2)cc1", "activation": "395% (active)"}
{"smiles": "N#Cc1cn(CC(=O)NCC2CCCO2)c2ccccc12", "note": "(stereo not drawn)", "outcome": "inactive"}
{"smiles": "O=C(Cn1c(=O)oc2ccccc21)N1CCN(c2ccc(N3CCOCC3)nn2)CC1", "outcome": "inactive"}
{"smiles": "Cc1cc(C(c2cc(C)c(N)c(C)c2)c2ccco2)cc(C)c1N", "activation": "189% (active)"}
{"smiles": "COc1cccc(C(=O)NC(=S)Nc2ccc3c4c(cccc24)CC3)c1", "outcome": "inactive"}
{"smiles": "COc1cc(CNCCN2CCOCC2)ccc1OCc1ccc(Cl)cc1Cl", "outcome": "inactive"}
{"smiles": "CCCN(C(=O)c1cn(-c2ccccc2)nc1-c1ccc(OC)cc1)C1CCS(=O)(=O)C1", "note": "(stereo not drawn)", "outcome": "inactive"}
{"smiles": "COc1cc(CN(C)CC2CCCN(CCc3cccc(C(F)(F)F)c3)C2)ccc1O", "note": "(stereo not drawn)", "outcome": "inactive"}
{"smiles": "OCCCCNCc1ccc(OCc2ccc(Cl)cc2Cl)cc1", "outcome": "inactive"}
{"smiles": "Cc1ccc(NC(=O)CN(C)C(=O)CCOc2ccccc2C)cc1", "outcome": "inactive"}
{"smiles": "O=C(NC(=S)N(CCCCO)C1CCCCC1)c1sc2ccccc2c1Cl", "activation": "368% (active)"}
{"smiles": "CCc1nnc(SCC(=O)Nc2nnc(C)s2)n1CC1CCCO1", "note": "(stereo not drawn)", "activation": "278% (active)"}
{"smiles": "Cc1csc(=O)n1CCC(=O)OCC(=O)NCc1ccc(F)cc1", "outcome": "inactive"}
{"smiles": "S=C(N/N=C/c1ccccc1Cl)Nc1cccc(Cl)c1Cl", "outcome": "inactive"}
{"smiles": "Cc1sc2ncnc(SCC(=O)c3ccc(O)cc3O)c2c1C", "activation": "150% (active)"}
{"smiles": "C/C(=N/NC(=O)c1ccc(Br)o1)c1ccc(C)o1", "outcome": "inactive"}
{"smiles": "Cc1cccc(NC(=S)NC(=O)c2cc(-c3ccccc3)nc3ccccc23)c1", "outcome": "inactive"}
{"smiles": "O=c1c2cccnc2n(-c2ccccc2)n1Cc1ccc(Cl)cc1", "outcome": "inactive"}
{"smiles": "CC(C)n1cc(NC(=O)c2cc(-c3ccccc3)on2)cn1", "activation": "182% (active)"}
{"smiles": "COc1cccc2sc(N(CCCN(C)C)C(=O)CCS(=O)(=O)c3ccccc3)nc12", "outcome": "inactive"}
{"smiles": "CCCCNC(=S)NNC(=O)c1nn(C)c(C)c1Cl", "outcome": "inactive"}
{"smiles": "CC(C)c1nc2n[nH]c(N)c2c2c1CCCC2", "outcome": "inactive"}
{"smiles": "Cn1ncc2c(O/N=C(\\N)c3ccc(C(C)(C)C)cc3)ncnc21", "outcome": "inactive"}
{"smiles": "COC(=O)c1c(N)sc2c1CCN(c1ncc(C(F)(F)F)cc1Cl)C2", "outcome": "inactive"}
{"smiles": "O=C(NC(=S)N1CCc2ccccc21)c1ccccc1Br", "activation": "537% (active)"}
{"smiles": "O=C1CCC/C(=N\\NC(=O)c2ccc(COc3cccc4cccnc34)cc2)C1", "outcome": "inactive"}
{"smiles": "Cc1ccc(-c2ccc(=O)n(Cc3cccc(Br)c3)n2)cc1", "outcome": "inactive"}
{"smiles": "O=c1cc(-c2c(F)c(F)c(F)c(F)c2F)oc2ccccc12", "outcome": "inactive"}
{"smiles": "CN(CC(=O)NCCc1ccc(F)cc1)Cc1cccc(Cl)c1", "outcome": "inactive"}
{"smiles": "Cc1ccc(-c2csc(=S)[nH]2)cc1", "activation": "628% (active)"}
{"smiles": "COc1ccccc1C(=O)NNC(=O)C(=O)Nc1ccc(C)c(Cl)c1", "activation": "552% (active)"}
{"smiles": "CCCCOc1ccc(C(=O)Oc2ccc(C)nc2)cc1", "outcome": "inactive"}
{"smiles": "C[C@@H](NC(=O)[C@@H]1Cc2ccccc2CN1)C(=O)NC1CCCC1", "outcome": "inactive"}
{"smiles": "Cc1ccc(-c2ccnc(=S)[nH]2)cc1", "outcome": "inactive"}
{"smiles": "CC1CCCN(c2ccc(C(=O)NCc3ccccc3)cn2)C1", "note": "(stereo not drawn)", "activation": "155% (active)"}
{"smiles": "CCOC(=O)Cc1csc(NC(=O)CSc2nnnn2-c2ccc(C)cc2C)n1", "outcome": "inactive"}
{"smiles": "COc1ccc(C(=O)NC(=S)N2CCC(C)CC2)cc1Br", "activation": "185% (active)"}
{"smiles": "O=C(NC(=S)Nc1cccc(Cl)c1N1CCCCC1)c1ccco1", "activation": "156% (active)"}
{"molecular_target": "Potassium voltage-gated channel subfamily KQT member 1 (Homo sapiens) (UniProt P51787)", "sequence (P51787 whole entry, looked up)": "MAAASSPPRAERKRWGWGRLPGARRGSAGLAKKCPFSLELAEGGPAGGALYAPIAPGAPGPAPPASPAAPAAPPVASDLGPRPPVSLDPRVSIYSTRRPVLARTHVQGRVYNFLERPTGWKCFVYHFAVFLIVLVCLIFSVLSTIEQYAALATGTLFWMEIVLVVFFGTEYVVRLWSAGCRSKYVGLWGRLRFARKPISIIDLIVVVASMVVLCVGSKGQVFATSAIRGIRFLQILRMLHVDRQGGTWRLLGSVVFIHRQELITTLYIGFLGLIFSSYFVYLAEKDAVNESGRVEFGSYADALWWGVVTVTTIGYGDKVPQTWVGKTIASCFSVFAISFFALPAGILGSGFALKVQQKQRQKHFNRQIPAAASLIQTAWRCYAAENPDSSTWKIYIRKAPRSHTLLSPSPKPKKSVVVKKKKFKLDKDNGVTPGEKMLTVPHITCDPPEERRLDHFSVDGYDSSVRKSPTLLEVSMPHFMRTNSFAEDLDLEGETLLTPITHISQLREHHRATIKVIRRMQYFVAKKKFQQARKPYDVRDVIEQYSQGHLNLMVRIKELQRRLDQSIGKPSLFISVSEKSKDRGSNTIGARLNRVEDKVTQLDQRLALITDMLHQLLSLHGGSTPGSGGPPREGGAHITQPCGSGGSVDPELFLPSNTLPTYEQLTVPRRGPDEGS", "experiment": "enhancement of KCNQ1 channel thallium flux – FluxOR thallium flux, CHO cells, duplicates, confirmation (AID 493007);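 for outcome: cells depolarized by a potassium plus thallium sulfate stimulus after compound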", "details": "KCNQ1 cell line, FluxOR thallium flux fluorescence, at 10 µM; stronger effect = higher value, % of reference activator effect, buffer zero", "method_in_brief": "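Test system – KCNQ1-expressing CHO cell line · Incubation – FluxOR dye loading 90 min, compound exposure 20 min, room temperature · Detection – FluxOR Tl+ flux fluorescence, 10 s baseline plus 110 s recording · Controls – buffer-only wells as 0% and R-L3 activator as 100%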"}
{"smiles": "Cc1cc(C)cc(OCC(O)Cn2nc(C)cc2C)c1", "note": "(stereo not drawn)", "outcome": "inactive"}
{"smiles": "CCOc1ccc(C(=O)NC(=S)N(Cc2ccccc2)Cc2ccccc2)cc1", "potentiation": "296% (active)"}
{"smiles": "N#Cc1cn(CC(=O)NCC2CCCO2)c2ccccc12", "note": "(stereo not drawn)", "outcome": "inactive"}
{"smiles": "O=C(Cn1c(=O)oc2ccccc21)N1CCN(c2ccc(N3CCOCC3)nn2)CC1", "outcome": "inactive"}
{"smiles": "Cc1cc(C(c2cc(C)c(N)c(C)c2)c2ccco2)cc(C)c1N", "potentiation": "138% (active)"}
{"smiles": "COc1cccc(C(=O)NC(=S)Nc2ccc3c4c(cccc24)CC3)c1", "potentiation": "25.5% (active)"}
{"smiles": "COc1cc(CNCCN2CCOCC2)ccc1OCc1ccc(Cl)cc1Cl", "outcome": "inactive"}
{"smiles": "CCCN(C(=O)c1cn(-c2ccccc2)nc1-c1ccc(OC)cc1)C1CCS(=O)(=O)C1", "note": "(stereo not drawn)", "outcome": "inactive"}
{"smiles": "COc1cc(CN(C)CC2CCCN(CCc3cccc(C(F)(F)F)c3)C2)ccc1O", "note": "(stereo not drawn)", "potentiation": "43% (active)"}
{"smiles": "OCCCCNCc1ccc(OCc2ccc(Cl)cc2Cl)cc1", "potentiation": "23.5% (active)"}
{"smiles": "Cc1ccc(NC(=O)CN(C)C(=O)CCOc2ccccc2C)cc1", "outcome": "inactive"}
{"smiles": "O=C(NC(=S)N(CCCCO)C1CCCCC1)c1sc2ccccc2c1Cl", "potentiation": "192% (active)"}
{"smiles": "CCc1nnc(SCC(=O)Nc2nnc(C)s2)n1CC1CCCO1", "note": "(stereo not drawn)", "potentiation": "86.5% (active)"}
{"smiles": "Cc1csc(=O)n1CCC(=O)OCC(=O)NCc1ccc(F)cc1", "outcome": "inactive"}
{"smiles": "S=C(N/N=C/c1ccccc1Cl)Nc1cccc(Cl)c1Cl", "potentiation": "71% (active)"}
{"smiles": "Cc1sc2ncnc(SCC(=O)c3ccc(O)cc3O)c2c1C", "potentiation": "20.5% (active)"}
{"smiles": "C/C(=N/NC(=O)c1ccc(Br)o1)c1ccc(C)o1", "outcome": "inactive"}
{"smiles": "Cc1cccc(NC(=S)NC(=O)c2cc(-c3ccccc3)nc3ccccc23)c1", "potentiation": "32% (active)"}
{"smiles": "O=c1c2cccnc2n(-c2ccccc2)n1Cc1ccc(Cl)cc1", "outcome": "inactive"}
{"smiles": "CC(C)n1cc(NC(=O)c2cc(-c3ccccc3)on2)cn1", "potentiation": "35.5% (active)"}
{"smiles": "COc1cccc2sc(N(CCCN(C)C)C(=O)CCS(=O)(=O)c3ccccc3)nc12", "outcome": "inactive"}
{"smiles": "CCCCNC(=S)NNC(=O)c1nn(C)c(C)c1Cl", "outcome": "inactive"}
{"smiles": "CC(C)c1nc2n[nH]c(N)c2c2c1CCCC2", "outcome": "inactive"}
{"smiles": "Cn1ncc2c(O/N=C(\\N)c3ccc(C(C)(C)C)cc3)ncnc21", "outcome": "inactive"}
{"smiles": "COC(=O)c1c(N)sc2c1CCN(c1ncc(C(F)(F)F)cc1Cl)C2", "outcome": "inactive"}
{"smiles": "O=C(NC(=S)N1CCc2ccccc21)c1ccccc1Br", "potentiation": "208% (active)"}
{"smiles": "O=C1CCC/C(=N\\NC(=O)c2ccc(COc3cccc4cccnc34)cc2)C1", "outcome": "inactive"}
{"smiles": "Cc1ccc(-c2ccc(=O)n(Cc3cccc(Br)c3)n2)cc1", "outcome": "inactive"}
{"smiles": "O=c1cc(-c2c(F)c(F)c(F)c(F)c2F)oc2ccccc12", "outcome": "inactive"}
{"smiles": "CN(CC(=O)NCCc1ccc(F)cc1)Cc1cccc(Cl)c1", "outcome": "inactive"}
{"smiles": "Cc1ccc(-c2csc(=S)[nH]2)cc1", "potentiation": "189% (active)"}
{"smiles": "COc1ccccc1C(=O)NNC(=O)C(=O)Nc1ccc(C)c(Cl)c1", "potentiation": "235% (active)"}
{"smiles": "CCCCOc1ccc(C(=O)Oc2ccc(C)nc2)cc1", "outcome": "inactive"}
{"smiles": "C[C@@H](NC(=O)[C@@H]1Cc2ccccc2CN1)C(=O)NC1CCCC1", "outcome": "inactive"}
{"smiles": "Cc1ccc(-c2ccnc(=S)[nH]2)cc1", "outcome": "inactive"}
{"smiles": "CC1CCCN(c2ccc(C(=O)NCc3ccccc3)cn2)C1", "note": "(stereo not drawn)", "potentiation": "26% (active)"}
{"smiles": "CCOC(=O)Cc1csc(NC(=O)CSc2nnnn2-c2ccc(C)cc2C)n1", "outcome": "inactive"}
{"smiles": "COc1ccc(C(=O)NC(=S)N2CCC(C)CC2)cc1Br", "potentiation": "90% (active)"}
{"smiles": "O=C(NC(=S)Nc1cccc(Cl)c1N1CCCCC1)c1ccco1", "potentiation": "148% (active)"}
